Structures are written as SMILES.

This note sets out measurements from ChEMBL document CHEMBL4368876, “Synthesis of d-(+)-camphor-based N-acylhydrazones and their antiviral activity” (Medchemcomm, 2018).

In one series the test system is Vaccinia virus. Put plainly: Antiviral activity against Vaccinia virus Copenhagen infected in African green monkey Vero cells assessed as inhibition of viral replication after 4 days by neural red dye-based spectrophotometric method. In kind it is functional, organism-based, Orthopoxvirus vaccinia.
Series [1] in a line: Cytotoxicity against African green monkey Vero cells assessed as reduction in cell viability after 4 days by neural red dye-based spectrophotometric method. The following applies: chlorocebus sabaeus. The gist of the method: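 Vero cell monolayers in DMEM with 2% fetal serum were given serial dilutions of compound, with no virus added. After 4 days the cells were stained with neutral red for 2 h, unbound dye was washed out and the cells were lysed. OD was read at 490 nm. CC50 in μM was derived from the OD data; three independent experiments, mean ± 95% confidence interval.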

Series [2] can be described thus: Selectivity index, ratio of CC50 for African green monkey Vero cells to IC50 for Vaccinia virus Copenhagen infected in African green monkey Vero cells. In kind it is toxicity. The following applies: read-out: Ratio CC50/IC50.
A short description of series [3]: Cytotoxicity against MDCK cells assessed as reduction in cell viability after 48 hrs by MTT assay. The following applies: dog. In kind it is cell-based, Canis lupus familiaris. The essentials: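 MDCK cells were exposed to three-fold dilutions of compound in MEM (top 300–400 μg mL-1) for 48 h at 36 °C in 5% CO2, then washed twice with PBS. MTT ([…] in PBS) was added for 1 h and formazan was dissolved in DMSO. OD was read at 535 nm. Triplicate wells per concentration; CC50 was taken from OD versus concentration.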

The next series deals with Influenza A virus. Put plainly: Antiviral activity against Influenza A virus (A/Puerto Rico/8/34(H1N1)) infected in MDCK cells assessed as reduction in virus titer pretreated with cells for 1 hr followed by viral infection for 1 hr and subsequent unbound virion washout measured after 24 to 48 hrs by hemagglutination test. In kind it is functional, organism-based, A/Puerto Rico/8/1934(H1N1). The gist of the method:
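MDCK cells pre-incubated 1 h at 36 °C with compound in MEM containing 1 μg mL−1 trypsin, then infected with A/Puerto Rico/8/34 (H1N1), moi 0.01, for 1 h. Unbound virus washed off, then 24 h at 36 °C, 5% CO2. Supernatant titre read by hemagglutination after 48 h passage in MDCK, as % of untreated control. Triplicate wells; IC50 calculated.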

The nature of series [4]: Selectivity index, ratio of CC50 for MDCK cells to IC50 for Influenza A virus (A/Puerto Rico/8/34(H1N1)) infected in MDCK cells. In kind it is toxicity, cell-based. The note with it: dog, read-out: Ratio CC50/IC50.
In the next series the test system is Orthopoxvirus. Briefly: Antiviral activity against Orthopoxvirus assessed as reduction in viral replication. Type of series: functional, organism-based.
Where [5] appears, read: Orthopoxvirus vaccinia, Copenhagen, Vero, 96 h, read-out: IC50.
Where [6] appears, read: Influenza A virus, A/Puerto Rico/8/1934(H1N1), MDCK, read-out: IC50.

Regarding `CC(=O)N/N=C1\C[C@H]2CC[C@]1(C)C2(C)C`, the 50% inhibitory concentration (IC50) entry with Vaccinia virus (vero) is reported as “Not Active”. Further, the CC50 at 96 h in series [1] is above 250 µM.

Turning to `CC12C=CC3(O1)C(C(=O)N1CCSC13)C2C(=O)N/N=C1\C[C@H]2CC[C@]1(C)C2(C)C` (mixture of isomers), the IC50 entry in the series with Vaccinia virus (vero) is “Not Active”. Besides, the half-maximal cytotoxic concentration (CC50) at 96 h in series [1] is above 250 µM.

For `CC1(C)[C@@H]2CC[C@@]1(C)/C(=N/NC(=O)c1ccc(Br)cc1)C2`, the values for the IC50 in the series on Vaccinia virus (setting [5]) and in the series with Influenza A virus (setting [6]) were 11.1 µM and 219 µM, respectively. In series [1], the 50% cytotoxic concentration (CC50) at 96 h worked out at 288 µM. Also, the figures for the selectivity ratio in series [2] and in series [4] were 26 and 4, respectively. For the same compound, the 50% cytotoxic concentration (CC50) at 48 h in series [3] was above 822 µM.

As to `CC12C=CC3(CN(c4ccccc4)C(=O)C3C1C(=O)N/N=C1\C[C@H]3CC[C@]1(C)C3(C)C)O2` (mixture of isomers), the values for the IC50 in the series on Vaccinia virus (setting [5]) and in the series with Influenza A virus (setting [6]) were 6.2 µM and 22 µM, respectively. For the same compound, the CC50 at 96 h in series [1] came out at 600 µM. Further, the selectivity ratio in series [2] was determined as 97; in series [4], 12. The CC50 at 48 h in series [3] was found to be 277 µM.

`Nc1ccn(C[C@@H](CO)OCP(=O)(O)O)c(=O)n1` [CIDOFOVIR]: in series [2], the selectivity ratio was 12.

For the compound `NC12CC3CC(CC(C3)C1)C2` [AMANTADINE], the IC50 in the series with Influenza A virus (setting [6]) is 64 µM. In series [4], the selectivity ratio is 4.

On to `CCCC(=O)N/N=C1\C[C@H]2CC[C@]1(C)C2(C)C`, for which the IC50 in the series on Vaccinia virus (setting [5]) worked out at 69.8 µM; with Influenza A virus (setting [6]), 794 µM. In addition, in series [1], the CC50 at 96 h was determined as 854 µM. Moreover, the selectivity ratio in series [2] worked out at 12; in series [4], 2. For the same compound, the CC50 at 48 h in series [3] was above 1190 µM.

Regarding `CC1(C)[C@@H]2CC[C@@]1(C)/C(=N/NC(=O)c1ccco1)C2`, the IC50 in the series with Vaccinia virus (setting [5]) amounted to 38.7 µM; in the series on Influenza A virus (setting [6]) it was 325 µM. Further, the CC50 at 96 h in series [1] is 285 µM. Moreover, the selectivity ratio in series [2] was found to be 7; in series [4], 3. The 50% cytotoxic concentration (CC50) at 48 h in series [3] was 1090 µM.

As for `CC1(C)[C@@H]2CC[C@@]1(C)/C(=N/NC(=O)c1ccccc1)C2`, the IC50 with Vaccinia virus (setting [5]) came out at 5.1 µM; in the series on Influenza A virus (setting [6]), 201 µM. In series [1], the CC50 at 96 h came out at 1430 µM. Further, the selectivity ratio in series [2] came to 280; in series [4] it was 5. Also, the cytotoxic concentration (CC50) at 48 h in series [3] is above 1050 µM.

For `CC12C=CC3(CN(Cc4ccccc4)C(=O)C3C1C(=O)N/N=C1\C[C@H]3CC[C@]1(C)C3(C)C)O2` (mixture of isomers), the figures for the 50% inhibitory concentration (IC50) result with Vaccinia virus (vero) and with Influenza A virus (setting [6]) were “Not Active” and above 72 µM, respectively. For the same compound, in series [1], the CC50 at 96 h was above 250 µM. In series [3], the CC50 at 48 h is 227 µM. For the same compound, the selectivity ratio in series [4] turned out to be 3.

Regarding `NC(=O)c1ncn([C@@H]2O[C@H](CO)[C@@H](O)[C@H]2O)n1` [RIBAVIRIN], the CC50 at 48 h in series [3] was above 2130 µM. Further, in the series on Influenza A virus (setting [6]), the 50% inhibitory concentration (IC50) came out at 30 µM. The selectivity ratio in series [4] is 71.

Turning to `CC1CCN(CC(=O)N[C@@H]2C[C@H]3CC[C@]2(C)C3(C)C)CC1`, the half-maximal inhibitory concentration (IC50) with Orthopoxvirus was found to be 2.5 µM.

As to `CC1(C)[C@@H]2CC[C@@]1(C)[C@H](OC(=O)CCN1CCOCC1)C2`, the half-maximal inhibitory concentration (IC50) in the series with Orthopoxvirus turned out to be 3.5 µM.

Take `CC12C=CC3(O1)C(C(=O)N1c4ccccc4SC13)C2C(=O)N/N=C1\C[C@H]2CC[C@]1(C)C2(C)C` (mixture of isomers): the IC50 entry was “Not Active” with Vaccinia virus (vero) and 36 µM in the series on Influenza A virus (setting [6]). Also, the 50% cytotoxic concentration (CC50) at 96 h in series [1] is 67.2 µM. Also, in series [3], the CC50 at 48 h turned out to be 123 µM. Further, the selectivity ratio in series [4] came out at 3.

Regarding `CCN1CC23C=CC(O2)C(C(=O)N/N=C2\C[C@H]4CC[C@]2(C)C4(C)C)C3C1=O` (mixture of isomers), the concentration for half-maximal inhibition (IC50) result with Vaccinia virus (vero) and in the series with Influenza A virus was “Not Active” each time. For the same compound, in series [1], the CC50 at 96 h is above 250 µM. The 50% cytotoxic concentration (CC50) at 48 h in series [3] was found to be 775 µM.

Take `CC(N)C12CC3CC(CC(C3)C1)C2` (stereo not given) [RIMANTADINE]: in the series with Influenza A virus (setting [6]), the half-maximal inhibitory concentration (IC50) was 67 µM. Besides, in series [4], the selectivity ratio turned out to be 5.

Consider `CC12C=CC3(O1)C(C(=O)N1CCCOC13)C2C(=O)N/N=C1\C[C@H]2CC[C@]1(C)C2(C)C` (mixture of isomers), for which the IC50 result was “Not Active” in the series on Vaccinia virus (vero) and 481 µM in the series on Influenza A virus (setting [6]). In series [1], the cytotoxic concentration (CC50) at 96 h is above 250 µM. Moreover, in series [3], the CC50 at 48 h was above 721 µM. In series [4], the selectivity ratio is 2.

Take `CC1(C)[C@@H]2CC[C@@]1(C)/C(=N/NC(=O)C(F)(F)F)C2`: the IC50 entry with Vaccinia virus (vero) and in the series on Influenza A virus was “Not Active” throughout. Further, in series [1], the CC50 at 96 h was above 250 µM. Moreover, the cytotoxic concentration (CC50) at 48 h in series [3] was above 1080 µM.

With `COCCN1CC23C=CC(O2)C(C(=O)N/N=C2\C[C@H]4CC[C@]2(C)C4(C)C)C3C1=O` (mixture of isomers), the IC50 entry with Vaccinia virus (vero) and in the series with Influenza A virus was “Not Active” in each case. In addition, in series [1], the CC50 at 96 h is above 250 µM. In series [3], the CC50 at 48 h amounted to 719 µM.

`CC1(C)[C@@H]2CC[C@@]1(C)/C(=N/NC(=O)c1cccs1)C2`: the IC50 result in the series with Vaccinia virus (vero) and with Influenza A virus was “Not Active” each time. Moreover, the half-maximal cytotoxic concentration (CC50) at 96 h in series [1] was 362 µM. In series [3], the CC50 at 48 h amounted to 1030 µM.
